# Activity calls are given as the source filed them. The rule behind the calls is not given here.
# Columns and labels:
# HT-29 [1] = assay: Induction of apoptosis in human HT-29 cells assessed as mitochondrial membrane depolarization at 30 uM by JC-1 dye-based fluorescence assay in presence of cyclosporinA; type: functional, cell-based
# HT-29 [2] = assay: Increase in extracellular acidification rate in human HT-29 cells at 2 uM measured for 20 to 150 mins by time-resolved fluorescence assay relative to control; type: functional
# Procedure, shortened: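 HT-29 cells seeded 80 000/well, incubated overnight at 37 °C without CO2. Washed and loaded with pH-sensitive time-resolved fluorescence probe in low-buffering medium (1 mM PBS pH 7.4, 20 mM glucose, salts), 10 min at 37 °C, then compound added, wells unsealed. Read 200 min at 37 °C; lifetime converted to pH, rate taken 20–150 min as H+ change/min; n = 8.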
# HT-29 [3] = assay: Downregulation of cyclin A2 expression in human HT-29 cells at 10 uM after 48 hrs by immunoblotting method; type: functional, cell-based
# Procedure, shortened: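 HT-29 exposed to 10 μM for 48 h; whole-cell lysates immunoblotted for the indicated proteins (total and cleaved PARP for the apoptosis line).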
# HT-29 [4] = assay: Antiproliferative activity against human HT-29 cells assessed as cellular DNA content after 72 hrs by CyQUANT NF fluorescence assay relative to control; type: functional
# Procedure, shortened: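 Cells seeded at 750 (HT-29), 250 (PC-3) or 900 (T84, MCF7) cells/well, treated next day with concentration series for 72 h (HT-29, PC-3) or 96 h (T84, MCF7). Relative cell number from cellular DNA content by fluorescent DNA-binding dye. Variable-slope fit; efficiency = maximal inhibition (100% − Bottom) vs untreated; IC50 relative to the compound's own maximal efficiency.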
# HT-29 [5] = assay: Induction of cell cycle arrest in human HT-29 cells assessed as accumulation at G0/G1 phase at 10 uM by flow cytometry (reference value: 66%); type: functional
# HT-29 [6] = assay: Induction of cell cycle arrest in human HT-29 cells assessed as accumulation at G2/M phase at 10 uM by flow cytometry (reference value: 21%); type: functional
# HT-29 [7] = assay: Induction of apoptosis in human HT-29 cells assessed as DNA fragmentation by measuring cytoplasmic BrdU-labeled DNA at 30 uM by ELISA; type: functional, cell-based
# Procedure, shortened: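 Cytosolic DNA by ELISA after 4 h treatment. BrdU method: cells (13 000/well) prelabelled with 10 μM BrdU for 2 days at 37 °C, unincorporated BrdU removed before treatment. Oligonucleosome method: 20 000 cells/well, 1 day at 37 °C. Cell-free background subtracted, normalized to vehicle; means ± SEM, n = 4.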
# [8] = biological target: T1, Peroxisome proliferator-activated receptor gamma (Homo sapiens, UniProt P37231); assay: Competitive binding affinity to PPARgamma (unknown origin) by TR-FRET assay
# T1 sequence (P37231 whole entry): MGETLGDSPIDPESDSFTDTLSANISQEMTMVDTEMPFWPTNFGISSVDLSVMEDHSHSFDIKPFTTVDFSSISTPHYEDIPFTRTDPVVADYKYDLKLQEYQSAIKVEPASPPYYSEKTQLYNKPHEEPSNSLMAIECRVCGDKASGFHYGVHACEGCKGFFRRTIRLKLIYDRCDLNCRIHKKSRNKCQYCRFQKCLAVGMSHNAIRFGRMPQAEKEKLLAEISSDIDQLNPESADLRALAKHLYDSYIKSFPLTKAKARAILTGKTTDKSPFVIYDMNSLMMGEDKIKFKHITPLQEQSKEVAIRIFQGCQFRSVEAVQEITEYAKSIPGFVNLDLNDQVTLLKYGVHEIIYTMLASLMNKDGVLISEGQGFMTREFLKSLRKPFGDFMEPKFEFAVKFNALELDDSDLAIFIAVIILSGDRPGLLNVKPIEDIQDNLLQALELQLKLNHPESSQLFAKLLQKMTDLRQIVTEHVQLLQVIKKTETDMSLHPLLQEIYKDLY
# HT-29 [9] = assay: Induction of ROS generation in human HT-29 cells at 30 uM by CM-H2DCFDA staining-based fluorescence assay in presence of N-acetylcysteine; type: functional, cell-based
# Procedure, shortened: (§1)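 HT-29 (15 000 cells/well) loaded with 50 μM CM-H2DCFDA in PBS for 30 min at 37 °C, washed, then 60 min in phenol red-free DMEM/F-12. 30 μM compound added alone or with NAC 1 mM, GSH 2.5 mM, D3T 25 μM, α-tocopherol 50 μM or ascorbic acid 500 μM. Fluorescence 485/530 nm read kinetically at 37 °C for 22 h; area under curve; means ± SEM, n = 7.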
# HT-29 [10] = assay: Induction of ROS generation in human HT-29 cells at 30 uM by CM-H2DCFDA staining-based fluorescence assay in presence of 3H-1,2-dithiole-3-thione; type: functional, cell-based; procedure, shortened: as §1
# HT-29 [11] = assay: Antiproliferative activity against human HT-29 cells assessed as cellular DNA content at 20 uM after 48 hrs by CyQUANT NF fluorescence assay in presence of ascorbic acid; type: functional, cell-based
# Procedure, shortened: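 HT-29 given concentration series of test compound with or without antioxidant (NAC 1 mM, GSH 2.5 mM, D3T 25 μM, α-tocopherol 50 μM, ascorbic acid 500 μM) for 48 h. Relative cell number from DNA-binding fluorescent dye; means ± SD, n = 4.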
# HT-29 [12] = assay: Induction of apoptosis in human HT-29 cells at 30 uM after 24 hrs by annexin V-FLUOS/propidium iodide staining-based flow cytometry in presence of alpha-tocopherol; type: functional, cell-based
# Procedure, shortened: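 HT-29 cells co-incubated 24 h with 30 μM compound and antioxidant: glutathione 2.5 mM, α-tocopherol 50 μM, or ascorbic acid 500 μM. Phosphatidylserine externalization measured by annexin V-FLUOS/propidium iodide staining and flow cytometry. Means ± SEM, n = 3.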
# HT-29 [13] = assay: Induction of apoptosis in human HT-29 cells at 30 uM after 24 hrs by annexin V-FLUOS/propidium iodide staining-based flow cytometry in presence of cyclosporine A; type: functional, cell-based
# Procedure, shortened: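 For 24 h, HT-29 cells were exposed to 30 μM compound with or without cyclosporin A (2 μM). Apoptosis and necrosis were scored by annexin V-FLUOS/propidium iodide flow cytometry. Means ± SEM, n = 3.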
# HT-29 [14] = assay: Antiproliferative activity against human HT-29 cells assessed as cellular DNA content after 72 hrs by CyQUANT NF fluorescence assay in presence of irinotecan; type: functional, cell-based
# Procedure, shortened: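 HT-29 exposed 72 h to concentration series of mixtures at ratios 7:0 through 0:7 with the partner drug. Relative cell number from DNA-content fluorescence. IC70 = concentration giving 70% inhibition of total cells (means ± SD, n = 4); isobolograms by Loewe additivity, CI(M) = IC70(Mx)/IC70(x) + IC70(My)/IC70(y).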
# HT-29 [15] = assay: Induction of apoptosis in human HT-29 cells assessed as opening of mitochondrial permeability transition pore at 30 uM after 30 mins calcein/CoCl2 staining-based fluorescence assay in presence of cyclosporinA; type: functional, cell-based
# Procedure, shortened: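 Trypsinized HT-29 (10^6 cells/mL) in HBSS/Ca with 10 nM calcein and 400 μM CoCl2. Pretreated 60 min at 37 °C with 2 μM cyclosporin A or vehicle, then test compound for 30 min at 37 °C. Washed; mitochondrial calcein fluorescence by flow cytometry; means ± SEM, n = 6.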
structure (smiles),measurement,setting,value
COc1c(CC=C(C)C)c(O)c(C(=O)O)c(CCc2ccccc2)c1CC=C(C)C,Activity,HT-29 [1],Active
same,fold change (FC),HT-29 [2],3
same,Activity,HT-29 [3],Active
same,Efficacy,HT-29 [4],95%
same,Activity,HT-29 [5],89%
same,Activity,HT-29 [6],7%
same,Activity,HT-29 [7],Active
same,Ki,[8],700 nM
same,Activity,HT-29 [9],inactive
same,Activity,HT-29 [10],inactive
same,Activity,HT-29 [11],Active
same,Activity,HT-29 [12],Active
same,Activity,HT-29 [13],Active
same,Activity,HT-29 [14],Active
same,Activity,HT-29 [15],inactive
